Results reported in the M2OR odorant receptor database.

Tested on: T1, A0A140T8K0
T1 sequence (whole entry): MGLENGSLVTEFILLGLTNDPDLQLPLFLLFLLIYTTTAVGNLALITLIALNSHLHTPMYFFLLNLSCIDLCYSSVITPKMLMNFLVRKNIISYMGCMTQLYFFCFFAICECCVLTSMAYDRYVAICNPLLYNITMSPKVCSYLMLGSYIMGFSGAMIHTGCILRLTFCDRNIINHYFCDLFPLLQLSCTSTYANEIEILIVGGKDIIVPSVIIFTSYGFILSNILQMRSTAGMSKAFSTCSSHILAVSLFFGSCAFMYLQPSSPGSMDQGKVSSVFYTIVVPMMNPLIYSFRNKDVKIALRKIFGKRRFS
Conditions: stereoisomer not certain
Procedure, shortened: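 Transient luciferase assays in mammalian cell lines were common, though methods varied by source. The values come from published papers and their supplementary material, with extra details from the original authors when needed. Responsive refers to a measured signal the original authors judged statistically different from baseline, and non-responsive (inactive) to the remainder.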
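Further: active if original authors judged signal statistically different from baseline.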

Odorant receptor agonist call, inactive:
CCCCCOC(=O)CCC
Cc1occc1SSc1ccoc1C
Cc1ccccc1OC(=O)C(C)C
CC=C(C)C=O
C=C(CC)CCCC(C)(C)O
CCCCCCCOC(=O)C(C)C
CCCCCCCCCCCO
CCCO
CCCCCCCCCCOC(C)=O
CCCC=O
CC1CCC(C(C)C)C(=O)C1 (centres undefined)
CC(=O)OC1(C)CCC23CC1C(C)(C)C2CCC3C (centres undefined)
CC(C)=C1CCC(C)CC1=O (centres undefined)
O=C(OCc1ccccc1)c1ccccc1O
COC(OC)c1ccccc1
CCc1occc(=O)c1O
C=C(C)C1CC=C(C)CC1 (centres undefined)
O=C(O)CCCCCBr
CCCCCCC(C)O (centres undefined)
C1CCOCC1
C1CCOC1
CCOC(=O)CC(C)C
CCc1ccccc1O
COc1ccccc1
CC(C)CCN
CCCCCCCCC=CC=O
CCCC(C)C(=O)OCC (centres undefined)
Cc1ccc2c(c1)OCC(=O)CO2
CCC=CCCCCC=O
CC(=O)OCc1ccc2c(c1)OCO2
C=C(C)C1CCC(C)C(O)C1 (centres undefined)
CCCCCC(C)O (centres undefined)
C=CC(=C)CCC=C(C)C
CC(=O)C=CC1=C(C)CCCC1(C)C
CCCCCC=CCCC=O
C=CC(=O)CCCCC
CCCCCCC(=O)OCCCC
c1ccc2ncccc2c1
Cc1ccc(C(C)C)cc1
